Our source for the Activity and dose excreted values is ChEMBL document CHEMBL3244231, “Synthesis and identification of the major metabolites of prazosin formed in dog and rat” (J Med Chem, 1977).

The structures appear in SMILES notation.

Data set [1] deals with Canis familiaris. As to the kind of experiment: Antihypertensive activity in anesthetized normotensive mongrel dog assessed as maximum decrease in blood pressure at 0.1 mg/kg, iv administered at 30 mins intervals. In kind it is functional, Canis lupus familiaris. In a few lines:
(§1)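 Anesthetized normotensive mongrel dogs each received escalating iv doses of 0.1, 0.4 and 1.0 mg/kg at 30-min intervals. After each interval, the maximum fall in blood pressure (mm) was read against control. Doses refer to the amine salts and are uncorrected; one agent was given as free base. At least two dogs were used per compound, and ranges are reported.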

The subject of data set [2] is Canis familiaris. Kind of data set: Antihypertensive activity in anesthetized normotensive mongrel dog assessed as maximum decrease in blood pressure at 0.4 mg/kg, iv administered at 30 mins intervals. In kind it is functional, Canis lupus familiaris. In a few lines: as §1
The test system of data set [3] is Canis familiaris. Kind of data set: Antihypertensive activity in anesthetized normotensive mongrel dog assessed as maximum decrease in blood pressure at 1 mg/kg, iv administered at 30 mins intervals. The class given is functional, Canis lupus familiaris. The gist of the method:
as §1

A short description of data set [4]: Drug metabolism in rat assessed as parent compound level in urine. In kind it is ADME. The note with it: read-out: Drug excretion.
Data set [5] can be described thus: Drug metabolism in rat assessed as parent compound level in bile. As to conditions: read-out: Drug excretion. The class given is ADME.
Data set [6] is described as follows: Drug metabolism in dog assessed as parent compound level in urine. In kind it is ADME, Canis lupus familiaris. As to conditions: read-out: Drug excretion.
The nature of data set [7]: Drug metabolism in dog assessed as parent compound level in bile. The note with it: read-out: Drug excretion. The class given is ADME, Canis lupus familiaris.

With `COc1cc2nc(N)nc(N)c2cc1OC`, the Activity in data set [1] is reported as 0 mmHg; in data set [2], 3 mmHg; in data set [3], 23 mmHg.

Regarding `COc1cc2c(N)nc(N3CCN(C(=O)c4ccco4)CC3)nc2cc1O.O=S(=O)(O)O`, the Activity stood at 12 mmHg in data set [2] and 18 mmHg in data set [3].

Take `COc1cc2nc(N3CCN(C(=O)c4ccco4)CC3)nc(N)c2cc1OC.Cl` [PRAZOSIN HYDROCHLORIDE]: the dose excreted in data set [4], in data set [5], in data set [6] and in data set [7] was 6% each time. Besides, the Activity in data set [1] is 20 mmHg; in data set [2], 45 mmHg; in data set [3], 55 mmHg.

For `COc1cc2nc(N3CCN(C(=O)c4ccco4)CC3)nc(N)c2cc1O.O=S(=O)(O)O`, the figures for the Activity in data set [2] and in data set [3] were 10 mmHg and 15 mmHg, respectively.
